pIC50, pKi: −log10 of the molar value.
Key:
[1] = target: Cathepsin B (Homo sapiens, UniProt P07858); experiment: Inhibitory constant against human cathepsin B using Boc-Leu-Lys-Arg-AMC substrate; details: read-out: Ki app
[2] = target: Cathepsin S (Homo sapiens, UniProt P25774); experiment: Inhibitory constant against human cathepsin S using Z-Val-Val-Arg-AMC substrate; details: read-out: Ki app
Summary of the method: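 Recombinant human cathepsin S at 500 pM in 50 mM MES pH 6.5, 2.5 mM β-mercaptoethanol, 2.5 mM EDTA, 100 mM NaCl, 0.001% BSA, 10% DMSO. 30 min enzyme–inhibitor preincubation at 21–24 °C, 8 inhibitor concentrations. Started with 60 μM Z-Val-Val-Arg-AMC; initial rates by AMC fluorescence (ex 355/em 460). Ki(app) by Morrison tight-binding fit.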

[3] = target: Procathepsin L (Homo sapiens, UniProt P07711); experiment: Inhibitory constant against human cathepsin L using Z-Phe-Arg-AMC substrate; details: read-out: Ki app
Chain of Procathepsin L (P07711 whole entry): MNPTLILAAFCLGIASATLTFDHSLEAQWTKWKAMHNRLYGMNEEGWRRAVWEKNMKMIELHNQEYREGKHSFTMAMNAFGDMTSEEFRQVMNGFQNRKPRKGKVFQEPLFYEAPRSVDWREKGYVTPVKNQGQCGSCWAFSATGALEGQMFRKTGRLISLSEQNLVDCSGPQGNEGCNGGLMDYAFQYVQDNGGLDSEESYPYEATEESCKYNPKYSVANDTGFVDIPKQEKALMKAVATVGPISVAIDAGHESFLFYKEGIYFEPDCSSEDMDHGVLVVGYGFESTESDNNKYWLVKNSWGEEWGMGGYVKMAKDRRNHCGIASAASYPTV
Summary of the method: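 Recombinant human cathepsin L at 500 pM in 50 mM MES pH 5.5, 2.5 mM DTT, 2.5 mM EDTA, 10% DMSO. Enzyme preincubated with inhibitor (8 concentrations) 30 min at 21–24 °C. Reaction started with 10 μM Z-Phe-Arg-AMC; AMC fluorescence (ex 355/em 460 nm) over first ~5 min. Ki(app) fitted with Morrison tight-binding model.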

[4] = target: Cathepsin K (Homo sapiens) (UniProt P43235); experiment: Inhibitory constant against human cathepsin K using Z-Phe-Arg-AMC substrate; details: read-out: Ki app
[5] = system: Rattus norvegicus; experiment: Terminal half-life in rat administered with 0.5 mg/kg, iv; type: functional, organism-based; design: dose 0.5 mg/kg
Summary of the method: (§1)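 Rats, three per study, cassette iv dosing of up to four compounds. Formulation DMSO (<20%), PEG 400 (<20%) and water at 0.5 mg/mL per compound, given at 1 mL/kg for 0.5 mg/kg per compound.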

[6] = system: Rattus norvegicus; experiment: Mean residence time in rat administered with 0.5 mg/kg, iv; type: functional, organism-based; design: dose 0.5 mg/kg; summary of the method: as §1
[7] = Maximum concentration in rat administered with 0.5 mg/kg, iv; type: ADME, organism-based; design: dose 0.5 mg/kg, route intravenous; details: in vivo
[8] = system: Osteoclast; experiment: In vitro bone resorption in isolated rabbit osteoclasts; type: functional, cell-based; details: Oryctolagus cuniculus
Summary of the method: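 Bovine bone degraded by isolated rabbit osteoclasts; collagen degradation read by ELISA. 8-point dose–response curves; IC50 derived.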

Chain of Cathepsin S (P25774 whole entry): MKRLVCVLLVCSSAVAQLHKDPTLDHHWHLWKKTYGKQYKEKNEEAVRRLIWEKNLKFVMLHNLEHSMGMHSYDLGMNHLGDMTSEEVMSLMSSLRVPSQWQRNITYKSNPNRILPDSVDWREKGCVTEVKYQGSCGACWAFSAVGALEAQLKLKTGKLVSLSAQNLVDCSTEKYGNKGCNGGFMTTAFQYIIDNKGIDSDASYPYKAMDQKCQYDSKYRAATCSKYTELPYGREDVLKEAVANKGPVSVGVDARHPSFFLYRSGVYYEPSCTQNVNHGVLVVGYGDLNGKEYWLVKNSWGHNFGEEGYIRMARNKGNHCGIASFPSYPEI

N#CCNC(=O)C1(NC(=O)c2ccc(Br)s2)CCCCC1
pKi [1]: 5.51
pKi [2]: 5.85
pKi [3]: 5.23
pKi [4]: 7.80

N#CCNC(=O)C1(NC(=O)OCc2ccccc2)CC1
pKi [1]: < 3.82
pKi [2]: < 3.82
pKi [3]: < 3.82
pKi [4]: < 3.82

N#CCNC(=O)C1(NC(=O)c2ccc(-c3csc(OC4CCNCC4)n3)cc2)CCCCC1
T1/2 [5]: 2.53 h
pKi [1]: 6.13
MRT [6]: 1.23 h
pKi [2]: 4.17
pKi [3]: 4.96
Cmax [7]: 1.4 µM
pIC50 [8]: 7.37
pKi [4]: 9.24

N#CCNC(=O)C1(NC(=O)c2ccc(Br)cc2)CCCCC1
pKi [1]: 5.64
pKi [2]: 5.00
pKi [3]: 4.77
pKi [4]: 7.74

CC(C)N(C)C1CCN(c2nc(-c3ccc(C(=O)NC4(C(=O)NCC#N)CCCCC4)cc3)cs2)CC1
T1/2 [5]: 1.92 h
pKi [1]: 5.85
MRT [6]: 2.02 h
pKi [2]: 5.49
pKi [3]: 4.82
Cmax [7]: 0.43 µM
pIC50 [8]: 7.96
pKi [4]: 8.80

CC(C)C[C@@H](NC(=O)OCc1ccccc1)C(=O)NCC#N
pKi [1]: < 3.82
pKi [2]: 4.87
pKi [3]: < 3.82
pKi [4]: 4.89

CC[C@H](C)[C@H](NC(=O)OCc1ccccc1)C(=O)NCC#N
pKi [1]: 4.15
pKi [2]: 4.85
pKi [3]: 4.60
pKi [4]: 5.82

CN1CCC(N(C)c2ccc(-c3ccc(C(=O)NC4(C(=O)NCC#N)CCCCC4)cc3)cc2)C1 (centres undefined)
pKi [1]: 6.47
pKi [2]: 5.06
pKi [3]: 5.70
pIC50 [8]: 7.48
pKi [4]: > 9.60

N#CCNC(=O)C1(NC(=O)c2cccc(Br)c2)CCCCC1
pKi [1]: 5.10
pKi [2]: 5.21
pKi [3]: 5.10
pKi [4]: 6.64

CN(C)c1ccc(-c2ccc(C(=O)NC3(C(=O)NCC#N)CCCCC3)cc2)cc1
pKi [1]: 6.17
pKi [2]: 5.24
pKi [3]: 5.49
pKi [4]: 8.70

CC(C)NC1CCN(c2nc(-c3ccc(C(=O)NC4(C(=O)NCC#N)CCCCC4)cc3)cs2)CC1
T1/2 [5]: 2.55 h
pKi [1]: 6.12
MRT [6]: 2.42 h
pKi [2]: 4.48
pKi [3]: 4.92
Cmax [7]: 0.66 µM
pIC50 [8]: 7.72
pKi [4]: 9.23

CN1CCC(C)(c2nc(-c3ccc(C(=O)NC4(C(=O)NCC#N)CCCCC4)cc3)cs2)CC1
T1/2 [5]: 2.28 h
pKi [1]: 5.96
MRT [6]: 2.33 h
pKi [2]: 4.52
pKi [3]: 5.12
Cmax [7]: 0.44 µM
pIC50 [8]: 7.34
pKi [4]: 9.02

CC(C)C[C@](C)(NC(=O)OCc1ccccc1)C(=O)NCC#N
pKi [1]: < 3.82
pKi [2]: 5.38
pKi [3]: < 3.82
pKi [4]: 5.74

N#CCNC(=O)C1(NC(=O)c2csc(-c3ccncc3)n2)CCCCC1
pKi [1]: 5.03
pKi [2]: 5.40
pKi [3]: < 3.82
pKi [4]: 6.82

CN1CCC[C@H]1COc1ccc(-c2ccc(C(=O)NC3(C(=O)NCC#N)CCCCC3)cc2)cc1
pKi [1]: 6.23
pKi [2]: 5.00
pKi [3]: 5.40
pIC50 [8]: 7.62
pKi [4]: > 9.60

N#CCNC(=O)C1(NC(=O)c2ccc(N3CCOCC3)cc2)CCCCC1
pKi [1]: 5.07
pKi [2]: 4.38
pKi [3]: 4.30
pKi [4]: 7.72

N#CCNC(=O)C1(NC(=O)CCc2ccccc2)CCCCC1
pKi [1]: 4.00
pKi [2]: 4.47
pKi [3]: < 3.82
pKi [4]: 6.39

CN(C)C1CCN(c2nc(-c3ccc(C(=O)NC4(C(=O)NCC#N)CCCCC4)cc3)cs2)C1 (centres undefined)
T1/2 [5]: 0.633 h
pKi [1]: 5.77
MRT [6]: 0.683 h
pKi [2]: 4.59
pKi [3]: 4.92
Cmax [7]: 0.3 µM
pIC50 [8]: 6.96
pKi [4]: 9.10

N#CCNC(=O)C1(NC(=O)OCc2ccccc2)CCCC1
pKi [1]: 3.96
pKi [2]: < 3.82
pKi [3]: < 3.82
pKi [4]: 5.82

CN1CCC(c2nc(-c3ccc(C(=O)NC4(C(=O)NCC#N)CCCCC4)cc3)cs2)CC1
T1/2 [5]: 0.717 h
pKi [1]: 5.85
MRT [6]: 0.233 h
pKi [2]: 4.70
pKi [3]: 4.82
Cmax [7]: 1.43 µM
pIC50 [8]: 7.21
pKi [4]: 8.80

N#CCNC(=O)C1(NC(=O)c2ccc(-c3csc(N4CCOCC4)n3)cc2)CCCCC1
T1/2 [5]: 0.483 h
pKi [1]: 5.51
MRT [6]: 0.467 h
pKi [2]: 4.89
pKi [3]: 4.13
Cmax [7]: 1.4 µM
pIC50 [8]: 7.46
pKi [4]: 8.64

C#Cc1ccc(C(=O)NC2(C(=O)NCC#N)CCCCC2)cc1
pKi [1]: 5.96
pKi [2]: 4.82
pKi [3]: 4.74
pKi [4]: 7.89

CN1CCN(c2ccc(C(=O)NC3(C(=O)NCC#N)CCCCC3)cc2)CC1
pKi [1]: 5.57
pKi [2]: 4.80
pKi [3]: 5.02
pKi [4]: 8.82

N#CCNC(=O)C1(NC(=O)c2cccc(-c3ccccc3)c2)CCCCC1
pKi [1]: 5.08
pKi [2]: 5.72
pKi [3]: 4.66
pKi [4]: 6.68

N#CCNC(=O)C1(NC(=O)OCc2ccccc2)CCCCC1
pKi [1]: 4.19
pKi [2]: 4.51
pKi [3]: 4.02
pKi [4]: 7.08

CCCC[C@H](NC(=O)OCc1ccccc1)C(=O)NCC#N
pKi [1]: < 3.82
pKi [2]: 6.07
pKi [3]: 4.43
pKi [4]: 6.31

CN(C)c1ccc(C(=O)NC2(C(=O)NCC#N)CCCCC2)cc1
pKi [1]: 5.28
pKi [2]: 4.46
pKi [3]: 4.32
pKi [4]: 8.48

CC(C)C[C@H](NC(=O)OCc1ccccc1)C(=O)NCC#N
pKi [1]: 3.91
pKi [2]: 6.84
pKi [3]: 5.55
pKi [4]: 7.46

CC(C)(C)C[C@H](NC(=O)OCc1ccccc1)C(=O)NCC#N
pKi [1]: 4.20
pKi [2]: 6.82
pKi [3]: 4.64
pKi [4]: 6.64

CN1CCN(S(=O)(=O)c2ccc(C(=O)NC3(C(=O)NCC#N)CCCCC3)cc2)CC1
pKi [1]: 5.51
pKi [2]: 3.99
pKi [3]: 4.15
pKi [4]: 7.89

COCCN1CCN(c2nc(-c3ccc(C(=O)NC4(C(=O)NCC#N)CCCCC4)cc3)cs2)CC1
T1/2 [5]: 1.97 h
pKi [1]: 5.89
MRT [6]: 0.683 h
pKi [2]: 4.70
pKi [3]: 5.19
Cmax [7]: 1.78 µM
pIC50 [8]: 8.40
pKi [4]: 9.32

N#CCNC(=O)C1(NC(=O)c2ccc(-c3csc(N4CC[C@@H](N)C4)n3)cc2)CCCCC1
T1/2 [5]: 0.883 h
pKi [1]: 5.52
MRT [6]: 0.893 h
pKi [2]: 5.35
pKi [3]: 5.12
Cmax [7]: 0.84 µM
pIC50 [8]: 7.28
pKi [4]: 8.85

CN1CCN(Cc2nc(-c3ccc(C(=O)NC4(C(=O)NCC#N)CCCCC4)cc3)cs2)CC1
T1/2 [5]: 1.28 h
pKi [1]: 5.82
MRT [6]: 1.25 h
pKi [2]: 4.38
pKi [3]: 4.72
Cmax [7]: 0.43 µM
pIC50 [8]: 7.22
pKi [4]: 9.03

N#CCNC(=O)[C@@H](NC(=O)OCc1ccccc1)c1ccccc1
pKi [1]: < 3.82
pKi [2]: 5.46
pKi [3]: 4.06
pKi [4]: 4.77

N#CCNC(=O)C1(NC(=O)c2ccc(-c3csc(CN4CCOCC4)n3)cc2)CCCCC1
pKi [1]: 5.42
MRT [6]: 0.26 h
pKi [2]: 6.60
pKi [3]: 5.66
Cmax [7]: 0.55 µM
pIC50 [8]: 6.68
pKi [4]: 8.06

CN1CCN(C(=O)c2ccc(C(=O)NC3(C(=O)NCC#N)CCCCC3)cc2)CC1
pKi [1]: 4.89
pKi [2]: 3.96
pKi [3]: < 3.82
pKi [4]: 7.85

N#CCNC(=O)[C@H](Cc1ccc2ccccc2c1)NC(=O)OCc1ccccc1
pKi [1]: 5.52
pKi [2]: 6.74
pKi [3]: 7.27
pKi [4]: 4.52

CCCN1CCN(c2ccc(C(=O)NC3(C(=O)NCC#N)CCCCC3)cc2)CC1 [BALICATIB]
pKi [1]: 5.54
pKi [2]: 4.55
pKi [3]: 4.74

CC(C[C@H](NC(=O)OCc1ccccc1)C(=O)NCC#N)C(F)(F)F (some centres undefined)
pKi [1]: < 3.82
pKi [2]: 6.40
pKi [3]: 4.66
pKi [4]: 6.46

CC(C)(C)[C@H](NC(=O)OCc1ccccc1)C(=O)NCC#N
pKi [1]: < 3.82
pKi [2]: < 3.82
pKi [3]: < 3.82
pKi [4]: 5.72

C[C@@H](O)[C@H](NC(=O)OCc1ccccc1)C(=O)NCC#N
pKi [1]: < 3.82
pKi [2]: 4.38
pKi [3]: 4.85
pKi [4]: 4.96

CN1CCN(N(C)c2nc(-c3ccc(C(=O)NC4(C(=O)NCC#N)CCCCC4)cc3)cs2)CC1
T1/2 [5]: 1.53 h
pKi [1]: 6.05
MRT [6]: 1.03 h
pKi [2]: 4.68
pKi [3]: 5.05
Cmax [7]: 0.47 µM
pIC50 [8]: 7.96
pKi [4]: 9.60

N#CCNC(=O)C1(NC(=O)c2ccc(-c3ccc(-c4ccno4)cc3)cc2)CCCCC1
pKi [1]: 5.74
pKi [2]: 5.60
pKi [3]: 6.38
pIC50 [8]: 7.43
pKi [4]: 8.27

N#CCNC(=O)C1(NC(=O)c2ccc(-c3ccccc3)cc2)CCCCC1
pKi [1]: 5.89
pKi [2]: 5.06
pKi [3]: 4.64
pKi [4]: 8.21

N#CCNC(=O)C1(NC(=O)c2ccc(N)cc2)CCCCC1
pKi [1]: 5.00
pKi [2]: 5.19
pKi [3]: 4.35
pKi [4]: 7.49

— ChEMBL document CHEMBL1141198, “Design and synthesis of tri-ring P3 benzamide-containing aminonitriles as potent, selective, orally effective inhibitors of cathepsin K” (J Med Chem, 2005)
